Here are results for 32 compounds from ChEMBL document CHEMBL1154366, “1,2-Diamines as inhibitors of co-activator associated arginine methyltransferase 1 (CARM1)” (Bioorg Med Chem Lett, 2009).

The target in data set [1] is T1, Histone-arginine methyltransferase CARM1 (Mus musculus, UniProt Q9WVG6).
T1 sequence (Q9WVG6 whole entry): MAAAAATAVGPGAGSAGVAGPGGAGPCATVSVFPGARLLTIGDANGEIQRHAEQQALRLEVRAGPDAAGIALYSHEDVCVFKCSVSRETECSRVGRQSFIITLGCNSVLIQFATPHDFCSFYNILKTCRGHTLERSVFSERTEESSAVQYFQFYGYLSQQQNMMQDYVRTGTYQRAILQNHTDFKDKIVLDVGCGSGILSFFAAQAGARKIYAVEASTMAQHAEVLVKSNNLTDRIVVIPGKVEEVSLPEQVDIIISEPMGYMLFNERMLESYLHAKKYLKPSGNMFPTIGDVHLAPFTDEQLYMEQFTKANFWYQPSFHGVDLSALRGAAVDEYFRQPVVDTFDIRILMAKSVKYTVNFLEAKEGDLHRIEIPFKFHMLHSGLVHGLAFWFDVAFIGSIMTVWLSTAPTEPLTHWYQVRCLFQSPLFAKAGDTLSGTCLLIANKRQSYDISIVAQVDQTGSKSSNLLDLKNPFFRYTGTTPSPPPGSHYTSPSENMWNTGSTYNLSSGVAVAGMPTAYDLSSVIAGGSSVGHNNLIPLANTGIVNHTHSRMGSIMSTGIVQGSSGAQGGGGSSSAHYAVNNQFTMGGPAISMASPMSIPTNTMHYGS
The data set can be described thus: Inhibition of N-terminal His-tagged mouse recombinant CARM1 expressed in Sf9 cells by microbeta counting. The method in brief: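 Recombinant CARM1 with histone H3 substrate, in Tris-HCl pH 9. Enzyme pre-incubated with compound for 10 min at RT. [3H]SAM (20% labelled, 0.033 mCi/ml) and H3 were added, then 15 min at 30 °C. Quenched with SAH and spotted on P30 filtermat. Washed twice with 10% TCA and once with 95% ethanol, then wax scintillant counting. Values are means of at least two experiments.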

Data set [2] is described as follows: (§1) Volume of distribution at steady state in iv dosed rat. The format is ADME, organism-based. As to conditions: in vivo, read-out: Vdss.
A short description of data set [3]: (§2) Clearance in iv dosed rat. The format is ADME, organism-based. Conditions: in vivo.
Data set [4] is described as follows: (§3) Half life in iv dosed rat. Conditions: in vivo. The data set is classed as ADME, organism-based.
Data set [5] is described as follows: Bioavailability in rat. The data set is classed as ADME, organism-based. Conditions: in vivo.
In data set [6] the target is Protein arginine N-methyltransferase 1 (Homo sapiens, UniProt Q99873). The data set is described as follows: Inhibition of N-terminal GST-tagged human recombinant PRMT1 expressed in Escherichia coli by microbeta counting. The method in brief: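 GST-tagged human PRMT1 made in E. coli, with recombinant histone H4 as substrate, in Tris-HCl pH 9. Enzyme pre-incubated with compound for 10 min at RT. [3H]SAM (20% labelled, 0.033 mCi/ml) and H4 were added, then 15 min at 30 °C. Stopped with SAH and spotted onto P30 filtermat. Washed with 10% TCA and 95% ethanol, then scintillation-counted.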
Protein arginine N-methyltransferase 1, sequence (Q99873 whole entry): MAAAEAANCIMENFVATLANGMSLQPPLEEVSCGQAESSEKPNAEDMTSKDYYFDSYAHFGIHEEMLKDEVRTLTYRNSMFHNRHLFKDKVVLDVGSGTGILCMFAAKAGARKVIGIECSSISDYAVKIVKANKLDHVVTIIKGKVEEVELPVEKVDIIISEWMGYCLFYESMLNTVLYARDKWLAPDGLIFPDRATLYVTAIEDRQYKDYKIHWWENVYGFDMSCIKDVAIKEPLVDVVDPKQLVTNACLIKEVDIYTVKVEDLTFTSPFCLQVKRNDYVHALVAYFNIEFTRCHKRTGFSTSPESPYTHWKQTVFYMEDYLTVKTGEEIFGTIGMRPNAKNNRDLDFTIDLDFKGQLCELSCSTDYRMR

Data set [7] concerns the target T2, Histone-lysine N-methyltransferase SETD7 (Homo sapiens, UniProt Q8WTS6).
T2 sequence (Q8WTS6 whole entry): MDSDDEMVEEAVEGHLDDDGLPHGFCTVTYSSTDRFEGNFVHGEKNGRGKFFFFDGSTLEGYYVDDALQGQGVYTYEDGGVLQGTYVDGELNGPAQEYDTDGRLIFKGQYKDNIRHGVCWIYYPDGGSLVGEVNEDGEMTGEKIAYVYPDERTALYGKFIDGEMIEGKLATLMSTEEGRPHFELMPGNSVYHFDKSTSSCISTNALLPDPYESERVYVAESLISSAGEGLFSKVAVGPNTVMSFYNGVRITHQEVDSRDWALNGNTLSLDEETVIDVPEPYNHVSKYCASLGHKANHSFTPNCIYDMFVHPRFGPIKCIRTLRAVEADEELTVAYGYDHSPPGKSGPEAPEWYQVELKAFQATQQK
The data set can be described thus: Inhibition of N-terminal His-tagged human recombinant SET7/9 expressed in Escherichia coli by microbeta counting. The method in brief: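 His-tagged human SET9 made in E. coli, with histone H3 substrate, in Tris-HCl pH 9. Compound and enzyme pre-incubated for 10 min at RT. [3H]SAM (20% labelled, 0.011 mCi/ml) and H3 were added, then 45 min at 37 °C. Reaction stopped and transferred to a flashplate. Washed twice with 10% TCA, dried and counted.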

The test system of data set [8] is Rattus norvegicus. Described as §1. As to conditions: in vivo. The format is ADME, organism-based.
Data set [9] concerns Rattus norvegicus. The description is as §2. The data set is classed as ADME, organism-based. As to conditions: in vivo.
In data set [10] the test system is Rattus norvegicus. The description is as §3. The format is ADME, organism-based. Conditions: in vivo.

pIC50: −log10 of the molar value.

`COc1ccccc1CNC(=O)c1cc(C(F)(F)F)nn1-c1cccc(CCNC(=O)[C@H](C)N)c1`: the pIC50 in data set [1] was under 4.70.

As for `COc1ccccc1CNC(=O)c1cc(C(F)(F)F)nn1-c1cccc(CNCCN)c1`, in [1], the pIC50 is 6.00.

`CNCCNCc1cc(-n2nc(C(F)(F)F)cc2C(=O)NCc2ccccc2OC)cc(C(F)(F)F)c1`: the pIC50 in data set [1] was under 4.70.

With `COc1ccccc1CNC(=O)c1cc(C(F)(F)F)nn1-c1cccc(-c2n[nH]c([C@H](C)N)n2)c1`, in data set [1], the pIC50 was under 4.70.

As for `CCOc1ccccc1CNC(=O)c1cc(C(F)(F)F)nn1-c1cccc(CNCCNC)c1`, the pIC50 in [1] is 6.05. The Vd in data set [2] is 0.1 L/kg. This compound also had a clearance in [3] of 20 mL/min/kg. The compound further had a half-life in data set [4] of 0.5 h. The compound further displayed a bioavailability in [5] of 2%.

`CNCCNCc1cccc(-n2nc(C(F)(F)F)cc2C(=O)NCc2c(OC)ccc3ccccc23)c1`: the pIC50 in data set [1] is 5.47.

Regarding `CNCCNCc1cccc(-n2nc(C(F)(F)F)cc2C(=O)NCc2ccccc2OC)c1`, the pIC50 in data set [1] is 6.70; in [6] it was under 4.00; in data set [7], under 4.00. In addition, in [2], the Vd stood at 1.4 L/kg. The same compound showed a clearance in data set [3] of 20 mL/min/kg. In addition, the half-life in data set [4] is 2.1 h. In addition, in data set [5], the bioavailability came to 4%.

Take `CNCCNCc1cccc(-n2nc(C(F)(F)F)cc2C(=O)NCc2cccc3ccccc23)c1`: the pIC50 in data set [1] is 6.49. For the same compound, the Vd in data set [2] is 0.2 L/kg. In addition, the clearance in [3] is 38.3 mL/min/kg. In data set [4], this compound showed a half-life of 1.4 h. Further, the bioavailability in [5] turned out to be 3%.

In the case of `CNCCNCc1cccc(-n2nc(C(F)(F)F)cc2C(=O)NCc2cccc3c2OCCO3)c1`, the pIC50 in data set [1] is 6.15.

Turning to `CNCCNCc1cc(-n2nc(C(F)(F)F)cc2C(=O)NCc2ccccc2OC)ccc1C`, the pIC50 in data set [1] is 5.10.

Regarding `CCc1ccccc1CNC(=O)c1cc(C(F)(F)F)nn1-c1cccc(CNCCNC)c1`, the pIC50 in data set [1] is 5.79.

With `CCNCCNCc1cccc(-n2nc(C(F)(F)F)cc2C(=O)NCc2ccccc2OC)c1`, the pIC50 in [1] is 5.11.

In the case of `CNCCNC(C)c1cccc(-n2nc(C(F)(F)F)cc2C(=O)NCc2ccccc2OC)c1` (stereo unspecified), in data set [1], the pIC50 is 4.68.

For `COc1ccccc1CNC(=O)c1cc(C(F)(F)F)nn1-c1cccc(CNCCN(C)C)c1`, the pIC50 in data set [1] was 5.10.

On to `CNCCNCc1cccc(-n2nc(C(F)(F)F)cc2C(=O)NCc2cc(F)ccc2OC)c1`, for which the pIC50 in data set [1] is 6.15.

For `CNCCNCc1cccc(-n2nc(C(F)(F)F)cc2-c2nnc(-c3ccccc3OC)o2)c1`, in data set [2], the Vd came to 0.6 L/kg. In addition, in [3], the clearance is 36.7 mL/min/kg. Further, the half-life in data set [4] was 1.8 h. The bioavailability in [5] is 3%.

As for `CNCCNCc1cccc(-n2nc(C(F)(F)F)cc2C(=O)NCCc2c[nH]c3ccccc23)c1`, in data set [1], the pIC50 was 5.74.

In the case of `CNCCNCc1cccc(-n2nc(C(F)(F)F)cc2C(=O)NCc2nc3ccccc3[nH]2)c1`, the pIC50 in data set [1] was 5.37.

The compound `COc1ccccc1CNC(=O)c1cc(C(F)(F)F)nn1-c1cccc(CNC(=O)[C@H](C)N)c1` yielded a Vdss with Rattus norvegicus [8] of 33.6 L/kg. Further, in the data set with Rattus norvegicus [9], the CL was determined as 1430 mL/min/kg. The same compound displayed a t1/2 in the data set on Rattus norvegicus [10] of 4.2 min.

`COc1ccccc1CNC(=O)c1cc(C(F)(F)F)nn1-c1cccc(CNC(=O)[C@H](C)O)c1`: the pIC50 in [1] is under 4.70.

As for `COc1ccccc1CNC(=O)c1cc(C(F)(F)F)nn1-c1cccc(CNC(=S)[C@H](C)N)c1`, the pIC50 in data set [1] is 5.35.

With `CNCCNCc1cccc(-n2nc(C(F)(F)F)cc2C(=O)NCc2ccccc2OC(F)(F)F)c1`, the pIC50 in [1] was 5.19.

For the compound `CNCCNCc1cc(-n2nc(C(F)(F)F)cc2C(=O)NCc2ccccc2OC)ccc1F`, the pIC50 in [1] is 5.25.

`CNCCNCc1cccc(-n2nc(C(F)(F)F)cc2C(=O)NCc2ccccc2)c1`: in data set [1], the negative logarithm of the IC50 (pIC50) is under 5.00.

On to `COc1ccccc1CNC(=O)c1cc(C(F)(F)F)nn1-c1cccc(CNC2CCNC2)c1` (stereo unspecified), for which the pIC50 in [1] is under 4.70.

As for `CNCCNCc1cccc(-n2nc(C(F)(F)F)cc2C(=O)NCc2ccccc2N)c1`, the pIC50 in data set [1] is under 5.00.

On to `CNCCNCc1ccc2c(c1)n1nc(C(F)(F)F)cc1c(=O)n2Cc1ccccc1OC`, for which the pIC50 in data set [1] was under 5.00.

Consider `CNCCNC(=O)c1cccc(-n2nc(C(F)(F)F)cc2C(=O)NCc2ccccc2OC)c1`, for which, in data set [1], the pIC50 was under 4.70.

With `CNCCNCc1cccc(-n2nc(C(F)(F)F)cc2C(=O)NCC2CCCCC2)c1`, the pIC50 in data set [1] was 5.44.

For `CNCCNCc1cccc(-n2nc(C(F)(F)F)cc2C(=O)NCc2nc3ccccc3n2C)c1`, the pIC50 in data set [1] was 5.33.

`CNCCNCc1cccc(-n2nc(C(F)(F)F)cc2C(=O)NCc2ccccc2C)c1`: the pIC50 in [1] was 4.88.

In the case of `COc1ccccc1CNC(=O)c1cc(C(F)(F)F)nn1-c1cccc(-c2noc([C@H](C)N)n2)c1`, the pIC50 in [1] is under 4.70.

What is called pIC50 is the negative decadic logarithm of the IC50, by convention in mol/L. In general, clearance refers to the rate of elimination divided by the concentration. High values mean a high capacity for elimination, low ones a low capacity for elimination. The term half-life denotes the time in which the quantity being followed falls by half. Read a high half-life as slow loss. The term bioavailability denotes dose-corrected exposure relative to a reference, in per cent. Low values mean little systemic uptake, high ones much systemic uptake. For orientation: Vdss means a proportionality between amount in the body and measured concentration, not a real space. The low end stands for confinement near the circulation, the high end for extensive tissue distribution.
